Experimental data from article PMC2612038 (Journal of molecular biology, 2008).
Entries after “also recorded” stand apart in the source; their conditions may differ. Like-named read-outs stand apart in the source and are kept apart here. One block for each molecule: values may come before it.

What was measured:
[1] = Structure in isolation; assay type: physicochemical; conditions: for structure in isolation: absence of oppositely charged partner
In short: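 Uniformly 13C/15N-labelled Hdm2-ABD (2 mM) was studied in 10 mM sodium phosphate, 10 mM NaCl, 0.01% azide, 6% D2O, pH 6.0, 25 °C. Backbone assignments came from HSQC, CT-HNCA, CT-HN(CO)CA, HNCACB and CBCA(CO)NH spectra, and side chains from C(CO)NH- and H(CCO)NH-TOCSY. 1H was referenced to external TSP, with 13C/15N referenced indirectly.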

[2] = Sedimentation velocity AUC of the isolated polypeptide; assay type: physicochemical
In short: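 Sedimentation velocity was run at 50,000 rpm and 20 °C, with Rayleigh interference scans every 1 min. Samples were dialysed into 10 mM sodium phosphate pH 6.0 with 10 mM NaCl (150 mM for high ionic strength), and the dialysate was the reference. Analysis used c(s) with maximum-entropy regularisation (p = 0.7, n = 100), with s from main-peak integration and weight-average f/f0. c(M) came from c(s). c(s, f/f0) used an f/f0 grid of 1.2–2.2 and s of 0.1–5 S.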

[3] = tested on: Hdm2-ABD lacking the H1 and/or H2 segments; assay: CD co-assembly of A1-mini with Hdm2-ABD lacking H1 and/or H2 segments; assay type: binding, human; conditions: deletion of the H1 and/or H2 segments (Suppl. Fig. 1)
[4] = tested on: Arf-null NIH 3T3 mouse fibroblasts; assay: BrdU incorporation / cell cycle arrest assay after nuclear micro-injection; assay type: cell-based; conditions: peptide 2–4 mg/ml, BrdU 10 μM, 8 hours, 3 independent experiments
[5] = Solubility; assay type: physicochemical; conditions: co-assemblies with Hdm2-ABD
[6] = tested on: Mdm2; assay: Nucleolar co-localization with endogenous Mdm2 after nuclear micro-injection; assay type: cell-based, mouse; conditions: for cells with co-localization with Mdm2 in nucleoli: 0.5 mg/mL TR-A1-mini injected into nuclei, 4 hour recovery, anti-mdm2 2A10
[7] = tested on: 15N-Hdm2-ABD; assay: 2D 1H-15N HSQC NMR of 15N-Hdm2-ABD with Arf peptide; assay type: binding, human
In short: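 15N-Hdm2-ABD was expressed in E. coli in MOPS minimal medium with 15NH4Cl and purified. […] Combined shift perturbation: Δδ1H/15N = [(Δδ1HN)² + 0.0289·(Δδ15NH)²]^1/2, each difference taken as bound minus free.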

[8] = cited from earlier work
[9] = cited from earlier work; remark: listed apart in the source
[10] = Pulsed magnetic field gradient/diffusion NMR of free Hdm2-ABD; assay type: physicochemical; conditions: 1 mM 15N-Hdm2-ABD, 10 mM sodium phosphate, 10 mM NaCl, pH 6; dioxane standard
In short: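 Diffusion was recorded at 600 MHz on 1 mM 15N-Hdm2-ABD in 10 mM sodium phosphate, 10 mM NaCl, pH 6. A 15N-filtered BPP-MAXY-D sequence gave 1D spectra across gradient strengths of 1–60 G cm−1. Dioxane served as internal standard to normalise for solution conditions. Equivalent unfolded chain length was estimated from Rh = (2.21 ± 1.07)N^(0.57 ± 0.02).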

[11] = tested on: nucleoli of Arf-null NIH 3T3 mouse fibroblasts; assay: Nucleolar localization after nuclear micro-injection; assay type: cell-based; conditions: 0.5 mg/mL TR-A1-mini injected into nuclei; 33/42 cells; 4 hour recovery
[12] = tested on: Mdm2; conditions: cited from earlier work
[13] = tested on: mouse fibroblasts; conditions: cited from earlier work
[14] = tested on: 15N-Hdm2-ABD; conditions: 3 equivalents; cited from earlier work
[15] = target: Hdm2-ABD (Homo sapiens, UniProt Q00987); conditions: cited from earlier work
Sequence of Hdm2-ABD (Q00987 210-304): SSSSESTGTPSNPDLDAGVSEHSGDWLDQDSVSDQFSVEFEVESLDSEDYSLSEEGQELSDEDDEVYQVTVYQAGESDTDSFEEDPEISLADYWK

[16] = tested on: 15-residue peptide containing the H1 segment of Hdm2; conditions: cited from earlier work
[17] = target: Arf-binding domain of Hdm2 (Hdm2-ABD), residues 210-304 (human, UniProt Q00987 210-304); assay: circular dichroism
Sequence of Arf-binding domain of Hdm2 (Hdm2-ABD), residues 210-304 (Q00987 210-304): as above

[18] = 0.5 mM, 20 °C, 10 mM sodium phosphate pH 6.0, 10 mM NaCl, c(s) model

structure in isolation [1]: intrinsically unstructured
sedimentation state, isolated ([2]; AUC, data not shown): sedimented as a monomer
solubility of peptide/Hdm2-ABD co-assemblies [5]: > 1000 µM
Molecule: CC(C)C[C@H](NC(=O)[C@H](Cc1ccccc1)NC(=O)[C@H](CCCNC(=N)N)NC(=O)[C@H](CCCNC(=N)N)NC(=O)CN)C(=O)N[C@H](C(=O)N[C@H](C(=O)N[C@H](C(=O)N[C@@H](CCCNC(=N)N)C(=O)O)C(C)C)[C@@H](C)O)C(C)C [A1-mini]
co-assembly with Hdm2-ABD deletion variants [3]: complete abrogation of co-assembly
inhibition of BrdU incorporation / cell cycle arrest [4]: did not cause cell cycle arrest; also recorded: No significant differences in the percentage of cells undergoing DNA replication
cells with co-localization with Mdm2 in nucleoli [6]: 7%
Δδ13Cα, 1H-1H NOE and heteronuclear NOE differences of 15N-Hdm2-ABD ([7]; absence vs presence of A1-mini, data not shown): significant differences in these parameters were not detected
1H-15N HSQC resonance intensities of 15N-Hdm2-ABD ([7]; in presence of four-fold molar excess A1-mini (Suppl. Fig. 5B)): significant reduction in the intensity; also recorded: reduced significantly

Molecule: (AEAEAKAK)2
self-assembly [8]: self-assembled into β-strand-rich structures with fibrilar characteristics

Molecule: Hdm2-ABD: Hdm2 domain spanning residues 210-304 (Arf-binding domain)
structure in isolation [1]: intrinsically unstructured
secondary 13Cα chemical shift values (Δδ13Cα) ([1]; free Hdm2-ABD, pH 6.0, 25 °C (Suppl. Fig. 7B)): close to zero
frictional ratio (f/f0), isolated [2, 18]: 2.18
sedimentation coefficient (s), isolated [2, 18]: 1.0 S
molecular mass by AUC, isolated ([2]; 0.5 mM, 20 °C, pH 6.0, 10 mM NaCl): ~ 10,900 Da
structure in isolation [9]: intrinsically unstructured in isolation
radius of hydration (Rh), free [10]: 25.7 Å

Molecule: N-CGGGGGRRFLVTVR-C [TR-A1-mini]
injected cells with nucleolar localization [11]: 79%
inhibition of BrdU incorporation / cell cycle arrest [4]: did not inhibit the incorporation of bromo-deoxyuridine (BrdU) into DNA
cells with co-localization with Mdm2 in nucleoli [6]: 7%
cells with nucleoplasmic Mdm2 and nucleolar TR-A1-mini localization ([6]; Fig. 5, nuclear injection): 93%

Molecule: mArf-N37: 37-residue intrinsically unstructured N-terminal fragment of p19^Arf (MGRRFLVTVRIQRAGRPLQERVFLVKFVRSRRPRTAS; UniProt Q64364 1-37, looked up, fragment)
structure in isolation [9]: intrinsically unstructured in isolation
binding to Mdm2 [12]: bound to Mdm2
co-assembly with Mdm2 in nucleoli ([12]; in cells): co-assembled specifically with Mdm2 in nucleoli
cell cycle arrest [13]: exhibited cell cycle arrest activity in vivo
p53-dependent cell cycle arrest ([13]; mouse fibroblasts): caused p53-dependent cell cycle arrest in mouse fibroblasts
effect on 15N-Hdm2-ABD resonances [14]: broaden beyond detection
Hdm2-ABD concentration at which complete conversion to β-strand occurs ([15]; 1 molar equivalent of peptide): ≥ 10 µM

Molecule: residues 1-15 of p14^Arf: peptide corresponding to residues 1-15 of p14^Arf (MVRRFLVTLRIRRAC; UniProt Q8N726 1-15, looked up, fragment)
assembly with 15-residue H1 peptide of Hdm2 [16]: irreversibly assembled into bi-molecular oligomers
irreversible assembly into bi-molecular oligomers with Hdm2-ABD [15]: irreversibly assembled into bi-molecular oligomers

Molecule: residues 1-15 of p19^Arf: peptide from the N-terminus of p19^Arf spanning residues 1-15 (MGRRFLVTVRIQRAG; UniProt Q64364 1-15, looked up, fragment)
binding to Hdm2-ABD [15]: bound to Hdm2-ABD

Kd [17]: ~200 µM
B1: A1-mini, peptide of residues 2-10 of mouse Arf (p19Arf) (peptide)
peptide: GRRFLVTVR
